Measurements published in ChEMBL document CHEMBL5647697, “Akt inhibition synergizes with polycomb repressive complex 2 inhibition in the treatment of multiple myeloma” (2019).
Activity calls are given as the source filed them. No cut-off for these calls is given here.

Assays:
NCI-H929 [1] = assay: Upregulation of CDKN1B mRNA expression in human NCI-H929 cells at 1 micromol/L after 24 hrs by qRT-PCR analysis; type: functional, cell-based; conditions: dose 1.0 µmol/L
In short: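 Cells were exposed to 1 μmol/L TAS-117 for 24 h. mRNA of FOXO3, FOXO4, BIM and CDKN1B was measured by qRT-PCR in H929 cells. Fold change is relative to the untreated control after normalization to GAPDH. Data are SD of triplicates.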

MM1.S [2] = assay: (§1) Synergistic activity against human MM.1S cells assessed as combination index […] at 0.125 uM incubated for 48 hrs by […]; type: functional
In short: (§2)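 Cells were exposed to the EZH2/EZH1 inhibitor (UNC1999 or GSK126) for 72 h in total, with the Akt inhibitor added for the last 48 h. Viability was read by MTS assay relative to untreated control cells, in triplicate. The combination index for each dose pair came from isobologram analysis.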

OPM-2 [3] = assay: Effects on EZH2 mRNA expression in human OPM-2 cells at 3 micromol/L incubated for last 24 hrs by qRT-PCR analysis; type: functional, cell-based; conditions: dose 3.0 µmol/L
MM1.S [4] = assay: Synergistic activity against human MM.1S cells assessed as combination index […] in presence of 2.5 uM GSK126 […] at 0.5 uM incubated for 48 hrs by MTT assay; type: functional; in short: as §2
OPM-2 [5] = assay: Effects on EZH2 protein expression in human OPM-2 cells at 3 micromol/L incubated for 24 hrs by Western blot analysis; type: functional, cell-based; conditions: dose 3.0 µmol/L
OPM-2 [6] = assay: Synergistic activity against human OPM-2 cells assessed as combination index preincubated in presence of 1.25 uM UNC1999 for 72 hrs followed by compound addition at 1.25 uM incubated for 48 hrs by MTT assay; type: functional
MM1.S [7] = assay: Downregulation of E2F1 mRNA expression in human MM1.S cells incubated at 0.3 to 3 micromol/L for 24 hrs by qRT-PCR analysis; type: functional, cell-based; conditions: dose 0.3-3 µmol/L
In short: (§3)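 MM.1S and H929 cells given TAS-117 at the indicated doses for 24 h. mRNA measured by RT-qPCR, fold change after normalization to GAPDH; SD of triplicates; significance versus untreated control.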

NCI-H929 [8] = assay: Upregulation of p27 protein expression in human NCI-H929 cells incubated at 0.3 to 3 micromol/L for 48 hrs by Western blot analysis; type: functional, cell-based; conditions: dose 0.3-3 µmol/L
MM1.S [9] = assay: Synergistic activity against human MM.1S cells assessed as combination index […] at 0.5 uM incubated for 48 hrs by MTT assay; type: functional; in short: as §2
NCI-H929 [10] = assay: Induction of apoptosis in human NCI-H929 cells assessed as early apoptotic cells at 5 micromol/L incubated for 48 hrs by annexin V/PI staining based flow cytometry (reference value: 0.37%); type: functional; conditions: dose 5 µmol/L, at 5 µM
OPM-2/BTZ [11] = assay: Synergistic activity against human OPM-2/BTZ cells assessed as combination index preincubated in presence of 2.5 uM UNC1999 for 72 hrs followed by compound addition at 2 uM incubated for 48 hrs by MTT assay; type: functional
NCI-H929 [12] = assay: Induction of apoptosis in human NCI-H929 cells assessed as early apoptotic cells at 2 micromol/L incubated for 12 hrs by annexin V/PI staining based flow cytometry (reference value: 0.37%); type: functional; conditions: dose 2 µmol/L, at 2 µM
MM1.S [13] = assay: Downregulation of CDK1 protein expression in human MM1.S cells incubated at 0.3 to 3 micromol/L for 48 hrs by Western blot analysis; type: functional, cell-based; conditions: dose 0.3-3 µmol/L
In short: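 MM.1S and H929 cells given TAS-117 at the indicated doses for 48 h. Protein levels assessed by immunoblot.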

OPM-2 [14] = assay: Synergistic activity against human OPM-2 cells assessed as combination index preincubated in presence of 1.25 uM GSK126 for 72 hrs followed by compound addition at 1.25 uM incubated for 48 hrs by MTT assay; type: functional
MM1.S [15] = assay: Induction of apoptosis in human MM1.S cells assessed as viable cells preincubated in presence of 5 micromol/L UNC1999 for 48 hrs followed by compound addition at 2 micromol/L incubated for 12 hrs by annexin V/PI staining based flow cytometry (reference value: 88.2%); type: functional; conditions: dose 2 µmol/L, at 2 µM
MM1.S [16] = assay: Upregulation of p27 protein expression in human MM1.S cells incubated at 0.3 to 3 micromol/L for 48 hrs by Western blot analysis; type: functional, cell-based; conditions: dose 0.3-3 µmol/L
NCI-H929 [17] = assay: Upregulation of EZH1 mRNA expression in human NCI-H929 cells at 0.03 to 3 micromo/L at 6 to 48 hrs by qRT-PCR analysis; type: functional, cell-based; conditions: dose 0.03-3 µmol/L, time 6-48 hrs
In short: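 EZH1 mRNA was measured by qRT-PCR in MM.1S and H929 cells. Dose series: cells were treated with graded TAS-117 for 24 h. Time course: cells were treated with 3 μmol/L for the indicated times. Fold change is after GAPDH normalization, relative to the untreated control. Data are SD of triplicates.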

NCI-H929 [18] = assay: Induction of apoptosis in human NCI-H929 cells assessed as viable cells at 5 micromol/L incubated for 48 hrs by annexin V/PI staining based flow cytometry (reference value: 95.6%); type: functional; conditions: NCI-H929, 48 h, dose 5 µmol/L, read-out: Activity
OPM-2/BTZ [19] = assay: Synergistic activity against human OPM-2/BTZ cells assessed as combination index preincubated in presence of 1.25 uM UNC1999 for 72 hrs followed by compound addition at 2 uM incubated for 48 hrs by MTT assay; type: functional
MM1.S [20] = assay: Induction of apoptosis in human MM1.S cells assessed as necrotic cells preincubated in presence of 5 micromol/L UNC1999 for 48 hrs followed by compound addition at 2 micromol/L incubated for 12 hrs by annexin V/PI staining based flow cytometry (reference value: 0.17%); type: functional; conditions: dose 2 µmol/L, at 2 µM
NCI-H929 [21] = assay: Cytotoxicity against human NCI-H929 cells assessed as reduction in cell viability at 0.3125 to 10 micromol/L after 48 hrs by MTS assay; type: functional, cell-based; conditions: dose 0.3125-10 µmol/L
In short: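 Seven myeloma lines (MM.1S, H929, OPM2/BTZ among them) exposed to TAS-117 at increasing concentrations up to 10 μmol/L for 48 h. Viability read by MTS against an untreated control; mean ± SD of triplicates.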

NCI-H929 [22] = assay: Induction of apoptosis in human NCI-H929 cells assessed as necrotic cells at 2 micromol/L incubated for 12 hrs by annexin V/PI staining based flow cytometry (reference value: 2.61%); type: functional; conditions: dose 2 µmol/L, at 2 µM
OPM-2/BTZ [23] = assay: Upregulation of EZH1 mRNA expression in human OPM-2/BTZ cells at 0.03 to 3 micromol/L after 6 to 48 hrs by qRT-PCR analysis; conditions: dose 0.03-3 µmol/L, time 6-48 hrs
MM1.S [24] = assay: Induction of apoptosis in human MM1.S cells assessed as early apoptotic cells at 2 micromol/L incubated for 12 hrs by annexin V/PI staining based flow cytometry (reference value: 8.03%); type: functional; conditions: dose 2 µmol/L, at 2 µM
MM1.S [25] = assay: Downregulation of E2F2 mRNA expression in human MM1.S cells incubated at 0.3 to 3 micromol/L for 24 hrs by qRT-PCR analysis; type: functional, cell-based; conditions: dose 0.3-3 µmol/L; in short: as §3
OPM-2/BTZ [26] = assay: Synergistic activity against human OPM-2/BTZ cells assessed as combination index preincubated in presence of 1.25 uM UNC1999 for 72 hrs followed by compound addition at 0.5 uM incubated for 48 hrs by MTT assay; type: functional
MM1.S [27] = assay: as §1; type: functional; in short: as §2; remark: listed apart in the source

C[C@]1(O)C[C@@](N)(c2ccc(-c3nc4n(c3-c3ccccc3)COc3ccncc3-4)cc2)C1 [PIFUSERTIB]
Activity (NCI-H929 [1]): Active
CI (MM1.S [2]): 1.08
Activity (OPM-2 [3]): inactive
CI (MM1.S [4]): 0.619
Activity (OPM-2 [5]): inactive
CI (OPM-2 [6]): 1.33
Activity (MM1.S [7]): Active
Activity (NCI-H929 [8]): Active
CI (MM1.S [9]): 1.03
Activity (NCI-H929 [10]): 9.69%
CI (OPM-2/BTZ [11]): 0.483
Activity (NCI-H929 [12]): 4.49%
Activity (MM1.S [13]): Active
CI (OPM-2 [14]): 1.29
Activity (MM1.S [15]): 33%
Activity (MM1.S [16]): Active
Activity (NCI-H929 [17]): Dose-Dependent Effect
viability at 5 µM (NCI-H929 [18]): 82.7%
CI (OPM-2/BTZ [19]): 0.395
Activity (MM1.S [20]): 1.04%
Activity (NCI-H929 [21]): Active
Activity (NCI-H929 [22]): 0.35%
Activity (OPM-2/BTZ [23]): Dose-Dependent Effect
Activity (MM1.S [24]): 9.49%
Activity (MM1.S [25]): Active
CI (OPM-2/BTZ [26]): 0.74
CI (MM1.S [27]): 0.27
